# Laboratory results reported in ChEMBL document CHEMBL1140348, “5'-Homoneplanocin A inhibits hepatitis B and hepatitis C” (J Med Chem, 2005).
# Tests used:
# [1] = tested on: Hepatitis B virus; test: Cytotoxic concentration against […] replication in 2.2.15 cell culture; type: functional; settings: HepG2 2.2.15
# [2] = tested on: Hepatitis B virus; test: (§1) Effective concentrations at which […] depression of extracellular virion DNA (HBV) was observed in 2.2.15 Cells; type: functional; settings: HepG2 2.2.15
# How it was run: (§2)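 Confluent 2.2.15 cells in RPMI1640 with 2% FBS got nine daily doses, with medium and compound refreshed daily; six cultures per concentration on two plates. HBV DNA was quantified by blot hybridization 24 h after the last dose. EC50 and EC90 are the 2-fold and 10-fold depression versus untreated cultures, from linear regression over two to four experiments.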
# [3] = tested on: Hepatitis B virus; test: Effective concentrations at which 10-fold depression of intracellular intermediates of HBV DNA was observed in 2.2.15 Cells; type: functional; settings: HepG2 2.2.15; how it was run: as §2
# [4] = tested on: Hepatitis C virus; test: Effective concentrations at which 10-fold depression of HCV RNA was observed in AVA5 cells (Huh 7 cells with subgenomic HCV replicon BB7I; type: functional, Hepacivirus hominis
# How it was run: (§3)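 AVA5 cells (Huh7 carrying subgenomic HCV replicon BB7), grown 3 days with G418, then treated without G418 for 3 consecutive days while rapidly dividing, 3 cultures per concentration, fresh compound daily. HCV RNA measured by quantitative blot hybridization 24 h after last dose. EC90 is the concentration giving 10-fold HCV RNA depression vs untreated, by linear regression.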
# [5] = tested on: Hepatitis B virus; test: as §1; type: functional, organism-based; settings: HepG2 2.2.15
# How it was run: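 Confluent 2.2.15 cells in RPMI1640 with 2% FBS, given nine consecutive daily doses with daily medium change, six cultures per concentration on two plates. HBV DNA measured by quantitative blot hybridization 24 h after last dose. EC is the concentration giving 2-fold (EC50) or 10-fold (EC90) depression vs untreated, by linear regression, 2–4 experiments.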
# [6] = tested on: Hepatitis C virus; test: Selectivity index as the ratio of CC50 and EC50; type: functional, Hepacivirus hominis
# How it was run: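 AVA5 cells (Huh7 carrying the BB7 subgenomic HCV replicon) were grown 3 days with G418, which was then withdrawn. Rapidly dividing cultures, three per concentration, were treated for 3 consecutive days with daily medium renewal. HCV RNA was measured by blot hybridization 24 h after the last dose, with neutral red uptake for toxicity. SI is CC50/EC50, each at 2-fold depression versus untreated cultures.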
# [7] = tested on: Hepatitis B virus; test: Selectivity index of virion as the ratio of CC50 and EC90; type: functional
# How it was run: (§4)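 The 2.2.15 HBV assay used nine daily doses. HBV DNA was measured by blot hybridization and toxicity by neutral red uptake, both 24 h after the last dose. The index is CC50/EC90, where EC90 is the 10-fold HBV DNA depression and CC50 the 2-fold dye-uptake depression versus untreated cultures.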
# [8] = tested on: Hepatitis B virus; test: Selectivity index of intracellular intermediates as the ratio of CC50 and EC90; type: functional; how it was run: as §4
# [9] = tested on: Hepatitis C virus; test: Effective concentrations at which 2-fold depression of HCV RNA was observed in AVA5 cells (Huh 7 cells with subgenomic HCV replicon BB7); type: functional, organism-based, Hepacivirus hominis
# How it was run: as §3, with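 “EC50” for “EC90”, “2-fold” for “10-fold”, “regression on all treated cultures.” for “regression.”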
# [10] = Cytotoxic concentration against HCV replication in AVA5 cell culture; type: cell-based; settings: AVA5 cells
# How it was run: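 AVA5 replicon cells given compound daily for 3 days, without G418. Neutral red uptake (A510) read 24 h after last treatment. CC50 is the concentration giving 2-fold lower dye uptake vs untreated cultures, by linear regression on combined data from all treated cultures.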
# [11] = Cytotoxic concentration against HBV replication in 2.2.15 cell culture; type: cell-based, HepG2 2.2.15; settings: hepatitis b virus, 2.2.15 cells
# How it was run: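 Confluent 2.2.15 cells in RPMI1640 with 2% FBS received nine consecutive daily doses, with medium and compound renewed daily. Toxicity was read 24 h after the last dose as neutral red uptake (A510), with three cultures per concentration on plates seeded in parallel from the same cell stock. CC50 is the 2-fold depression of dye uptake versus untreated cultures, from linear regression.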
SMILES,CC50 [1] [mM],EC90 [2] [µM],EC90 [3] [µM],EC90 [4] [µM],EC50 [5] [nM],SI [6],SI [7],SI [8],EC50 [9] [µM],CC50 [10] [µM],CC50 [11] [mM]
Nc1ncnc2c1ncn2[C@@H]1C=C(CCO)[C@@H](O)[C@H]1O,1.21,7.7,27,31,530,30,158,45,7.3,216,–
NC(=O)c1ncn([C@@H]2O[C@H](CO)[C@@H](O)[C@H]2O)n1 [RIBAVIRIN],–,–,–,> 100,–,–,–,–,> 100,71,–
"Nc1ccn([C@@H]2CS[C@H](CO)O2)c(=O)n1 (single isomer, unassigned) [LAMIVUDINE]",–,0.17,0.69,–,60,–,11630,3877,–,–,2.67
